The test system of assay [1] is K562. Description: Resistance index, ratio of IC50 for human K562/A02 cells to IC50 for human K562 cells. The assay is classed as functional.
The nature of assay [2]: Cytotoxicity against human K562/A02 cells after 48 hrs by MTT assay. The assay is classed as functional, cell-based. As to conditions: K562/A02, 48 h. Put shortly:
(§1)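 Cells kept in RPMI-1640 with 10% FBS, 2 mmol/L glutamine, penicillin and streptomycin at 37 °C, 5% CO2. Seeded at 5 × 10³ cells/well and left 24 h to attach, then exposed to compounds or etoposide reference for 48 h. MTT (5 mg/mL) added for 4 h at 37 °C, supernatant removed, formazan dissolved in DMSO, absorbance read at 490 nm.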

The subject of the next assay is HeLa. Description: Cytotoxicity against human HeLa cells after 48 hrs by MTT assay. It is filed as functional, cell-based. Put shortly:
as §1

The test system of assay [3] is K562. Description: Cytotoxicity against human K562 cells after 48 hrs by MTT assay. As to conditions: K562, 48 h. The assay is classed as functional, cell-based. An outline of the steps:
as §1
(In general: Formazan colour is commonly taken as a measure of viable cells.)

Assay [4] can be described thus: Reduction in MDR1 mRNA expression in human K562/A02 cells at 6 uM incubated for 48 hrs by RT-PCR method. It is filed as functional, cell-based. Put shortly:
(§2)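 K562 and K562/A02 cells seeded 1 × 10⁵/well in 10% FCS/RPMI-1640; compound added 24 h later, then cultured another 48 h. Total RNA extracted with Trizol, checked at 260/280 nm, reverse transcribed; MDR-1 (157 bp) and β-actin (540 bp) amplified, products run on agarose gel, stained, MDR-1 normalised to β-actin against untreated control.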

For assay [5], the system named is K562/A02. Kind of assay: Induction of apoptosis in human K562/A02 cells assessed as early apoptotic cells level at 6 uM after 48 hrs by Annexin V-FITC and propidium iodide double staining based flow cytometry (reference value: 6.23%). It is filed as functional.
Assay [6] relates to K562/A02. Description: Induction of apoptosis in human K562/A02 cells assessed as late apoptotic cells level at 6 uM after 48 hrs by Annexin V-FITC and propidium iodide double staining based flow cytometry (reference value: 1.58%). The assay is classed as functional. Background: In flow cytometry, cells or beads pass a laser one at a time.
Assay [7] has as its system K562/A02. Kind of assay: Induction of apoptosis in human K562/A02 cells assessed as necrotic cells level at 6 uM after 48 hrs by Annexin V-FITC and propidium iodide double staining based flow cytometry (reference value: 1.53%). It is filed as functional.
Assay [8] has as its system K562/A02. Kind of assay: Induction of apoptosis in human K562/A02 cells assessed as viable cells level at 6 uM after 48 hrs by Annexin V-FITC and propidium iodide double staining based flow cytometry (reference value: 90.7%). It is filed as functional.
Assay [9] can be described thus: Reduction in MDR1 mRNA expression in human K562/A02 cells at 6 uM incubated for 48 hrs by RT-PCR method relative to untreated control. It is filed as functional, cell-based. An outline of the steps: as §2

The source made the active and inactive calls. The rule behind the calls is not given here.

Take `COc1cc([C@@H]2c3cc4c(cc3[C@@H](NCc3ccc(CN(C)C)o3)[C@H]3COC(=O)[C@H]23)OCO4)cc(OC)c1OC`: in the assay with K562 [1], the “Ratio IC50” value was 5.11. The IC50 in assay [2] is 35.3 µM; with HeLa it was 14.2 µM; with K562 [3] it was 6.91 µM.
For the compound `COc1cc([C@@H]2c3cc4c(cc3[C@@H](NCc3ccc(C)o3)[C@H]3COC(=O)[C@H]23)OCO4)cc(OC)c1OC`, the “Ratio IC50” value with K562 [1] came out at 1.48. Also, the IC50 in [2] is 10.1 µM; in the assay with HeLa, 1.94 µM; in the assay on K562 [3], 6.79 µM.
Consider `COc1cc([C@@H]2c3cc4c(cc3[C@@H](NCc3ccc(CN5CCCC5)o3)[C@H]3COC(=O)[C@H]23)OCO4)cc(OC)c1O`, for which the “Ratio IC50” value with K562 [1] was 4.67. The IC50 was determined as 24.7 µM in [2], 1.21 µM in the assay with HeLa and 5.28 µM in the assay on K562 [3]. Also, the “MDR1 mRNA reduction (qualitative)” value in [4] was “Active”.
On to `COc1cc([C@@H]2c3cc4c(cc3[C@@H](NCc3ccco3)[C@H]3COC(=O)[C@H]23)OCO4)cc(OC)c1O`, for which the “Ratio IC50” value in the assay on K562 [1] was greater than 100. Besides, the concentration for half-maximal inhibition (IC50) in assay [2] is greater than 1000 µM; in the assay with HeLa, 70.5 µM; with K562 [3], greater than 100 µM.
As for `COc1cc([C@@H]2c3cc4c(cc3[C@@H](NCc3ccc(CN5CCCC5)o3)[C@H]3COC(=O)[C@H]23)OCO4)cc(OC)c1OC`, the “Ratio IC50” value with K562 [1] was 6.43. Besides, the figures for the IC50 (in assay [2]; in the assay on HeLa; in the assay with K562 [3]) were 40.2 µM, 1.4 µM and 6.25 µM, respectively.
Taken in the same sequence, the figures for `CCN1CCN(Cc2ccc(CN[C@@H]3c4cc5c(cc4[C@@H](c4cc(OC)c(OC)c(OC)c4)[C@H]4C(=O)OC[C@@H]43)OCO5)o2)CC1` were greater than 100, greater than 1000 µM, greater than 100 µM and greater than 100 µM.
Taken in the same sequence, the figures for `COc1cc([C@@H]2c3cc4c(cc3[C@@H](NCc3ccc(CN(C)C)o3)[C@H]3COC(=O)[C@H]23)OCO4)cc(OC)c1O` were 8.89, 70.1 µM, 0.51 µM and 7.89 µM.
With `COc1cc([C@@H]2c3cc4c(cc3[C@@H](NCc3ccc([N+](=O)[O-])o3)[C@H]3COC(=O)[C@H]23)OCO4)cc(OC)c1O`, the “Ratio IC50” value in the assay with K562 [1] was found to be 6.41. Also, the IC50 was found to be 59.2 µM in [2], 6.64 µM with HeLa and 9.24 µM in the assay on K562 [3].
Taken in the same sequence, the figures for `COc1cc([C@@H]2c3cc4c(cc3[C@@H](NCc3ccc(CN5CCN(C)CC5)o3)[C@H]3COC(=O)[C@H]23)OCO4)cc(OC)c1OC` were greater than 100, greater than 1000 µM, 15.3 µM and greater than 100 µM.
For the compound `CCN(CC)Cc1ccc(CN[C@@H]2c3cc4c(cc3[C@@H](c3cc(OC)c(OC)c(OC)c3)[C@H]3C(=O)OC[C@@H]32)OCO4)o1`, the “Ratio IC50” value with K562 [1] is greater than 100. Further, the IC50 is greater than 1000 µM in assay [2], greater than 100 µM with HeLa and greater than 100 µM with K562 [3].
Turning to `CCN1CCN(Cc2ccc(CN[C@@H]3c4cc5c(cc4[C@@H](c4cc(OC)c(O)c(OC)c4)[C@H]4C(=O)OC[C@@H]43)OCO5)o2)CC1`, the “Ratio IC50” value in the assay with K562 [1] amounted to 16.54. Further, the IC50 is 123 µM in assay [2], 0.67 µM in the assay on HeLa and 7.45 µM in the assay on K562 [3].
Taken in the same sequence, the figures for `COc1cc([C@@H]2c3cc4c(cc3[C@@H](NCc3ccc(CN5CCN(C)CC5)o3)[C@H]3COC(=O)[C@H]23)OCO4)cc(OC)c1O` were 24.61, 200 µM, 2.42 µM and 8.13 µM.
With `COc1cc([C@@H]2c3cc4c(cc3[C@@H](NCc3ccco3)[C@H]3COC(=O)[C@H]23)OCO4)cc(OC)c1OC`, the “Ratio IC50” value with K562 [1] was 1.89. For the same compound, the IC50 came out at 10.9 µM in assay [2], 1.53 µM with HeLa and 5.78 µM in the assay on K562 [3].
Taken in the same sequence, the figures for `COc1cc([C@@H]2c3cc4c(cc3[C@@H](NCc3ccc(C)o3)[C@H]3COC(=O)[C@H]23)OCO4)cc(OC)c1O` were 34.23, greater than 1000 µM, 60.5 µM and 65.9 µM.
As for `COc1cc([C@@H]2c3cc4c(cc3[C@H](O)[C@H]3COC(=O)[C@H]23)OCO4)cc(OC)c1OC` [PODOFILOX], the “Ratio IC50” value with K562 [1] was 5.667. The same compound came in with an IC50 in assay [2] of 0.17 µM.
On to `COc1cc([C@@H]2c3cc4c(cc3[C@@H](O[C@@H]3O[C@@H]5CO[C@@H](C)O[C@H]5[C@H](O)[C@H]3O)[C@H]3COC(=O)[C@H]23)OCO4)cc(OC)c1O` [ETOPOSIDE], for which the “Ratio IC50” value with K562 [1] is 69.29. For the same compound, the values for the half-maximal inhibitory concentration (IC50) (in [2]; in the assay with K562 [3]) were 235 µM and 3.39 µM, respectively. The “MDR1 mRNA reduction (qualitative)” value in assay [4] is “Active”. Besides, the Activity is listed as 28.4% with K562/A02 [5], 7.98% in the assay on K562/A02 [6], 2.52% in the assay with K562/A02 [7] and 61.1% in the assay on K562/A02 [8].
For the compound `CCN(CC)Cc1ccc(CN[C@@H]2c3cc4c(cc3[C@@H](c3cc(OC)c(O)c(OC)c3)[C@H]3C(=O)OC[C@@H]32)OCO4)o1`, the “Ratio IC50” value in the assay on K562 [1] is greater than 100. Also, the IC50 in assay [2] was greater than 1000 µM; in the assay with HeLa it was 6.38 µM; with K562 [3], 8.25 µM. In addition, in assay [4], the “MDR1 mRNA reduction (qualitative)” value was “Active”. This compound yielded an inhibition in assay [9] of 35%.

A word on the IC50: it is the concentration that gives 50% inhibition. A word on the inhibition: it is the drop in the measured response relative to a control, in per cent. A higher inhibition goes with strong suppression.

Values taken from ChEMBL document CHEMBL3352012, “Synthesis and evaluation of novel podophyllotoxin derivatives as potential antitumor agents” (Eur J Med Chem, 2014).
